# A selection: hits, their analogues and other compounds. The true share with any hit is near 5.8%.
# Pyk2 oligo antag: antagonists of human Pyk2 oligomerization. 99,000 compounds, 0.83% hits. Q293 cells, Pyk2 FERM NanoBiT luminescence; stronger effect = lower value. Q14289. AID 1347419. z-score (the deposit names both 25 µM and 10 µM);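 active = Z-score of -3 or lower, scaled per plate to the spread of control and sample wells; inactive = z-score above -3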;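 note: negative z-score means lost luminescence so less FERM oligomerization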
# Rev-RRE block: disrupts HIV-1 Rev binding to RRE RNA; inhibition, % at 8 µM; AID 704; 97,000 compounds, 0.79% hits; Rev peptide-RRE RNA binding, FRET;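 active = inhibition above the screen-wide mean plus 3 SD, cut at about 35% in these data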;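 note: 0% = median DMSO wells and 100% = median Neomycin B control wells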
#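 Test system: labelled RRE RNA duplex and labelled Rev peptide. Times: 5 min compound–RNA preincubation, then 15 min with peptide, 25 °C. Doses: single-dose 8 µM. Measured by: FRET, excitation 480 nm, emission 540 nm donor and 671 nm acceptor. Measure: % inhibition of FRET ratio versus controls.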
# PLK1 inh: inhibitors of human PLK1 kinase; P53350; recombinant PLK1 kinase, TR-FRET peptide phosphorylation; inhibition, % at 10 µM; 97,000 compounds, 0.53% hits;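 active = inhibition of 50% or more in the single-concentration screen; inactive = inhibition below 50%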;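 note: 0% = DMSO max control and 100% = H-89 dihydrochloride min control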
# Plk1 PBD FP: blocks phosphopeptide binding to human Plk1 polo box domain; P53350; Plk1 PBD phosphopeptide binding, fluorescence polarization; inhibition, %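 (tested at about 20 µM)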; 97,000 compounds, 0.13% hits; in the data active = inhibition above about 34%, passing the limit was not always enough
# Cav32 inh: human Cav3.2 channel inhibition, primary screen | Cav3.2-expressing cells, Fluo-4 calcium fluorescence FDSS; stronger effect = lower value | B-score at 10 µM | 100,000 compounds, 4% hits | AID 449739;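 active = single-dose well whose peak fluorescence ratio is a statistical outlier from its plate by either plate-standardised score or position-corrected B-score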
# Target sequence (O95180 whole entry, looked up): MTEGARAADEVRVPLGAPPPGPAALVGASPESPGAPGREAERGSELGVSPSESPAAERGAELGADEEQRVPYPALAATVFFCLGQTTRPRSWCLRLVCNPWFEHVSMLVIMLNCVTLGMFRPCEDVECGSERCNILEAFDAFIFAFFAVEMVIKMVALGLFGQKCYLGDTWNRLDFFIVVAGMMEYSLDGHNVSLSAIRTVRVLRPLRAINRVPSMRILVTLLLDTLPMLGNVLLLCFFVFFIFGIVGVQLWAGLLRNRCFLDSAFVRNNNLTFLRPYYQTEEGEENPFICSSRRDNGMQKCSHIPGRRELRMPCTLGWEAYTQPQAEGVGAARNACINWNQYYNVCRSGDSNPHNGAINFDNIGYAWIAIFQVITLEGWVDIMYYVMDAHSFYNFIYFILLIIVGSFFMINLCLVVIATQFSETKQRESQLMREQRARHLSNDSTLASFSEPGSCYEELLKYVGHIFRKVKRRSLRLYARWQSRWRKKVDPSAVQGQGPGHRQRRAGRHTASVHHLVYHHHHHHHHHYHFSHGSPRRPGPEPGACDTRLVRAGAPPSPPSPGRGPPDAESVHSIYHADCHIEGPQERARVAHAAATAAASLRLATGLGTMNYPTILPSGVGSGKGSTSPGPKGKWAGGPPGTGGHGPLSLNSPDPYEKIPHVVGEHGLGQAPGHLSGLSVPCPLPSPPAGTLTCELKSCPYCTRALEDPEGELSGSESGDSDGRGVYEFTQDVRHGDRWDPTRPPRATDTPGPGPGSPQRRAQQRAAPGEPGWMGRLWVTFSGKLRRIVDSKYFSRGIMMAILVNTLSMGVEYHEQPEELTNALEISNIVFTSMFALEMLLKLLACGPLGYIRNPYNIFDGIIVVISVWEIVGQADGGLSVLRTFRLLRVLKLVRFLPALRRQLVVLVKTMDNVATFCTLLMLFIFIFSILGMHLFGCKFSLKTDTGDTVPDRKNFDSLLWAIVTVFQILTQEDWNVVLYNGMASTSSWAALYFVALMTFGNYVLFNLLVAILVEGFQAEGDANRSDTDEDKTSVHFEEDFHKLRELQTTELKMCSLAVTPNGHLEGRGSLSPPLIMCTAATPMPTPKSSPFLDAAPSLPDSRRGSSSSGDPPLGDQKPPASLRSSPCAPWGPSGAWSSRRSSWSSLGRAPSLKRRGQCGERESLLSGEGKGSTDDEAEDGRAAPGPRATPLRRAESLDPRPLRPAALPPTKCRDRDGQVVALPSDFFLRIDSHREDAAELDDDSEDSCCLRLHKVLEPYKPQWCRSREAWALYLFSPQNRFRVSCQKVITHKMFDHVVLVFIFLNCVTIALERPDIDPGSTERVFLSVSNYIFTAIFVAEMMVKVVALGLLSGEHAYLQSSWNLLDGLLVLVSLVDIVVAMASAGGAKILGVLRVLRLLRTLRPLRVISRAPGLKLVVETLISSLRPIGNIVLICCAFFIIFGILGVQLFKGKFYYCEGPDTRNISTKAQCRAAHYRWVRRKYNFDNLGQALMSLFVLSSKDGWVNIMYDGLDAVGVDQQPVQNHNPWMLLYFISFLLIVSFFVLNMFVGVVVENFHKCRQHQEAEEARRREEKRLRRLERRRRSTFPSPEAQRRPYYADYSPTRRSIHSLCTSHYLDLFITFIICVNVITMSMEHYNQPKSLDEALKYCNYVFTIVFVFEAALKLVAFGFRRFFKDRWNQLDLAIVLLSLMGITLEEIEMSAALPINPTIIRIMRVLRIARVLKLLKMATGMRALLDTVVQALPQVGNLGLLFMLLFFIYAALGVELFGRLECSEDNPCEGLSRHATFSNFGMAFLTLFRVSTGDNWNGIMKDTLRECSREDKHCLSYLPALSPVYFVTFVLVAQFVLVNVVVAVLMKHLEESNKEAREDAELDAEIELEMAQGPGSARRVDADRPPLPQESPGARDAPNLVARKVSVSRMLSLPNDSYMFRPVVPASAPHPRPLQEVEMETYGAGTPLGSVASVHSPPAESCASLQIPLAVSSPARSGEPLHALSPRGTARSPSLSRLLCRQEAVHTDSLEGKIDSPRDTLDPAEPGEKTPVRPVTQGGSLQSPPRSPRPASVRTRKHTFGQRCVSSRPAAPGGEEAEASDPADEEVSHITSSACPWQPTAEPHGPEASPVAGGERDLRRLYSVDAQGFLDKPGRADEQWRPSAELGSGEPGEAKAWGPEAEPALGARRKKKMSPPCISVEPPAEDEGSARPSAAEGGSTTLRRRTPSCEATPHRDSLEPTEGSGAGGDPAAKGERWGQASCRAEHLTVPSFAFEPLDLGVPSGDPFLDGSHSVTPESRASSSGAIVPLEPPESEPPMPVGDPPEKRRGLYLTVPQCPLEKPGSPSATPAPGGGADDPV
# FAK inh: blocks human focal adhesion kinase activity; biochemical FAK kinase activity assay; Q05397; inhibition, %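 (tested at 7 µM)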; 97,000 compounds, 0.84% hits; in the data active = inhibition above about 19%;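 note: 0% = DMSO and 100% = reference compound high control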
# * = called active by the depositor; . = no result shown; [ ] = dose if it differs, or a comment.
SMILES,Pyk2 oligo antag,Rev-RRE block,PLK1 inh,Plk1 PBD FP,Cav32 inh,FAK inh
O=C(Nc1cccc(Cl)c1Cl)c1ccncc1,-0.23,5,54*,-31,1.3,-2
Cc1ccc(S(=O)(=O)Nc2nc(C)c(NC(=O)Nc3ccc(Cl)cc3Cl)s2)cc1,-0.3,1,-13,0,-3.2,-11
Cc1ccccc1CSc1nnc(-c2cccs2)n1Cc1ccco1,-1.9,10,0,-10,-6.5*,5
CCO[C@@H]1OC(C(=O)O)=C[C@H](C2CC2)[C@H]1CCCO,.,.,.,.,0.23,.
CCOC(=O)c1cc([N+](=O)[O-])c([N+](=O)[O-])cc1NC(C)=O,0.54,.,.,.,.,.
CNC(=S)N1N=C(c2ccc(Br)cc2)CC1c1ccc(Br)cc1 (stereo unspecified),-0.11,2,-5,22,-6.7*,-1
CCOc1ccc(C2C=C(c3ccccc3)Nc3ncnn32)cc1 (stereo unspecified),.,40*,-7,-18,-1.7,-1
O=C(CSc1nc2cc(Cl)ccc2s1)N1CCCc2ccccc21,-0.34,12,-16,34,-1.1,5
C=CCn1c(SCC(=O)NC2CCCCC2)nnc1-c1sc(N)nc1C,-0.45,4,-3,4,0.85,1
C/C(=N/NC(=O)c1ccoc1C)C12CC3CC(CC(C3)C1)C2,1.8,3,-4,-7,-2.4,1
COc1ccc(/C(N)=N/OC(=O)CSc2ccccc2)cc1OC,-0.21,14,-6,-1,-0.077,-3
CCOC(=O)C1C(=O)NC(SC)=C(C#N)C1c1ccccc1F (stereo unspecified),-1.6,.,.,.,-4.9*,.
Cc1cc(C(=O)OCC(=O)NCc2ccco2)c(C)n1-c1ccc(F)cc1,-0.18,.,.,.,-4.4*,.
CC1CCCN(S(=O)(=O)c2ccc(C(=O)Nc3nnc(-c4ccccc4Cl)o3)cc2)C1 (stereo unspecified),-3.8*,11,-14,3,-7.3*,-1
COc1ccc(CNc2nc(NCc3ccc(OC)cc3)n(C(C)=O)n2)cc1,-0.56,0,0,2,0.016,0
COc1ccc2[nH]c(=O)c(CN(Cc3nnnn3Cc3ccco3)C3CCCCC3)cc2c1,0.13,17,1,8,0.77,1
CC1=C(OC(=O)c2ccccc2)C(C)(C)C(c2ccc(Br)cc2)OC1=O (stereo unspecified),-1.6,16,-15,-1,-7.1*,2
N#Cc1nc(Cc2ccccc2)oc1N1CCC(Cc2ccccc2)CC1,0.73,16,-11,-2,-5.2*,-3
CC1CCC(NC(=O)Cn2c3c(c(-c4ccccc4Cl)cc2=O)CCC3)CC1 (stereo unspecified),.,7,-5,8,-5.1*,-4
O=C(NCCCOc1cccc(CN2CCCCC2)c1)c1ccc(Cl)c(Cl)c1,0.58,.,.,.,.,.
Cc1cc(C)c(NC(=O)/C(=C/c2ccco2)c2ccccc2)c(C)c1,0.35,11,-2,-22,-2.7,1
CC1(C)CC(=O)C2=C(C1)N(c1ccc(F)cc1)C(=O)CC2c1ccsc1 (stereo unspecified),.,3,-13,9,0.31,-1
Cc1cccc(N2CCN(C(=O)C3CCN(S(=O)(=O)c4cccc5nsnc45)CC3)CC2C)c1 (stereo unspecified),0.06,8,-7,-29,-3.4*,1
CCOC(=O)C(C(=O)Nc1cccc(C)n1)C1CCCCC1 (stereo unspecified),-0.61,3,0,11,-0.74,0
Cc1ccc(OCCNC(=O)/C=C/c2ccc([N+](=O)[O-])cc2)cc1C,2.3,12,-7,37,-0.99,3
SMILES,Pyk2 oligo antag,Rev-RRE block,PLK1 inh,Plk1 PBD FP,Cav32 inh,FAK inh
CCOc1ccc(N=C2NC(=O)S/C2=C\c2ccc(N(C)C)cc2)cc1,-2.2,118*[fluorescence artefact?],-19,-18,.,19
CC(C)CCNC(=O)C(c1ccco1)N(Cc1cccs1)C(=O)Cn1nnc2ccccc21 (stereo unspecified),-3.1*,.,.,.,-4.7*,.
CC1=CC(C)(C)N2C(=O)C3(N=C(N)NC(Nc4ccccc4)=N3)c3cc(C)cc1c32 (stereo unspecified),-0.01,1,-2,-17,-3.7*,0
C=CCn1c(SCC(=O)Nc2sc(C)c(C)c2C(=O)OCC)nnc1-c1sc(N)nc1C,-4.5*,-1,-9,-17,1.6,0
Cc1nn(Cc2cccc(C(=O)NC34CC5CC(CC(C5)C3)C4)c2)c(C)c1Br,-1.3,9,-11,14,-6.4*,2
Nc1cc(=O)[nH]c(SCc2nnnn2-c2ccc(Cl)cc2)n1,-0.11,.,.,.,.,.
